Source: PubChem
Hits are enriched below; roughly 1.6% of the tested compounds scored in any of these assays.
PG9 binder – small molecules binding HIV-1 gp120 antibody PG9; TR-FRET gp120-PG9 antibody binding; inhibition, % at 6.7 µM; actives 0.43% (n = 360,000); AID 624416; in the data active means inhibition above about 8.5%
VLA-4 inh – inhibition in a human VLA-4 binding assay. P13612. VLA-4 expressing cells, ligand binding flow cytometry. inhibition, % (about 7 µM as worked out from the volumes in the protocol). actives 0.2% (n = 330,000). AID 2557; in the data active means inhibition above about 50%
Rev-erbA mod – modulators of human Rev-erb alpha DNA binding; P20393; Rev-erbα–FITC-DNA binding, fluorescence polarization, 90 min; activity, % at 10 µM; actives 0.79% (n = 370,000);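 active means activity above about 14%, limit read from the data; passing the limit was not always enough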
Target sequence (P20393 whole entry, looked up): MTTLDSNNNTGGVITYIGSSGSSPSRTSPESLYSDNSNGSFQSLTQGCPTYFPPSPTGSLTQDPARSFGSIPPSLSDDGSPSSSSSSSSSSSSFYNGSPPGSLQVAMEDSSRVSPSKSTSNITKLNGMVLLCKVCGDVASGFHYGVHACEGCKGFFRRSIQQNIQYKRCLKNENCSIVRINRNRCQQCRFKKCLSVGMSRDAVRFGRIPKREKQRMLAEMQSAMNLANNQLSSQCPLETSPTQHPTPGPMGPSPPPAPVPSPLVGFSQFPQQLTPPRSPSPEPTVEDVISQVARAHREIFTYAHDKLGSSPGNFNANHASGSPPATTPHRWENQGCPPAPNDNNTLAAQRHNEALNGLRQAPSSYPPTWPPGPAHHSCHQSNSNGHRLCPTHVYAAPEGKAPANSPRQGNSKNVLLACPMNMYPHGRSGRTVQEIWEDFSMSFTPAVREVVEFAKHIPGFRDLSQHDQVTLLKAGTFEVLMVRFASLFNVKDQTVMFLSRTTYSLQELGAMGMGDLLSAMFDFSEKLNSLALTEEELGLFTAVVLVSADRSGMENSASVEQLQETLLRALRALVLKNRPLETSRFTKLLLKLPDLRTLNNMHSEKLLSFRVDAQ
NR2E3 ag-1 – agonists of human NR2E3 nuclear receptor; Q9Y5X4; actives 0.35% (n = 360,000); CHO-S Gal4-NCOR/VP16-NR2E3 two-hybrid, luciferase; inhibition of corepressor binding, % at 3.98 µM;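 active means inhibition above the mean of all tested compounds plus 3 SD, cut at about 70% in these data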;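 further: higher means lower luciferase signal from less NR2E3 corepressor binding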
NR2E3 ag-2 – agonists of human nuclear receptor NR2E3 | actives 0.12% (n = 320,000) | inhibition of corepressor binding, % at 4.78 µM | GST-NR2E3/biotin-RetCOR TR-FRET, 1536-well | Q9Y5X4;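 active means percent inhibition above the cutoff of mean plus 3 SD of all tested compounds, set per screening campaign, cut at about 20% in these data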
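Material – GST-tagged NR2E3 plus biotinylated RetCOR corepressor · Quantity – NR2E3 fusion 1.35 nM · Times – 5 h incubation at 4 °C · Medium – pH 7.5 Tris-based buffer · Technique – TR-FRET, Eu(K)-anti-GST donor, streptavidin-D2 acceptor, ex 340, em 617/671 nm · Benchmarks – high control biotin, low control 0.6% DMSO · Format – 1536-well plates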
NR2E3 ag confirm – NR2E3 agonism confirmed in two-hybrid assay; shares compounds with NR2E3 ag-1; CHO-S mammalian two-hybrid NR2E3-NCOR, luciferase luminescence; inhibition, % at 3.98 µM; actives 51% (n = 2,300); AID 624378;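 active means average inhibition above a cutoff equal to the mean inhibition of all tested compounds plus one SD, cut at about 70% in these data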
VP16 counter – GAL4-VP16 reporter inhibition in NR2E3 agonist counterscreen; shares compounds with NR2E3 ag-1; CHO-S GAL4-VP16 luciferase reporter, luminescence; inhibition, % at 3.98 µM; actives 29% (n = 2,300); AID 624379;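 active means mean inhibition above a cutoff equal to the average over all tested compounds plus one standard deviation, cut at about 70% in these data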;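 further: luciferase from a UAS reporter driven by GAL4-VP16 transactivation; higher means less reporter light so more repression of VP16 activity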
Large screens that a line does not name were inactive (follow-up assays come after a bar, where shown).

O=C(c1cccs1)C1CCN(c2ncnc3sccc23)CC1	none (no result: PG9 binder, VLA-4 inh, NR2E3 ag-1, NR2E3 ag-2)
Cc1c(C(=O)NC2=NCCS2)oc2ccccc12	none
O=[N+]([O-])c1ccc(O)c(C2CCCCC2)c1	NR2E3 ag-1 99 (no result: VLA-4 inh, NR2E3 ag-2) | NR2E3 ag confirm 99 | VP16 counter 92
CCc1c(C)c(C#N)c2nc3ccccc3n2c1N(C)C	none
O=C(NC(=S)/C(=C1\CCCCCN1)[N+](=O)[O-])c1ccccc1	none (no result: PG9 binder, Rev-erbA mod, NR2E3 ag-2) | NR2E3 ag confirm inactive | VP16 counter inactive
COc1ccc(-c2nc(C#N)c(N3CCN(c4ccccc4)CC3)o2)cc1	none
CC12CCC(O)CC1=CCC1C2CCC2(C)C(c3ccn[nH]3)CCC12 (centres undefined)	NR2E3 ag-1 82 (no result: VLA-4 inh, NR2E3 ag-2) | NR2E3 ag confirm inactive | VP16 counter inactive
COc1ccc(CNCC(O)COc2cccc3c2OC(C)(C)C3)cc1 (centres undefined)	none | NR2E3 ag confirm inactive | VP16 counter inactive
COC(=O)[C@@H](Cc1c[nH]c2ccccc12)NCc1ccc(B(O)O)cc1	none (no result: VLA-4 inh, NR2E3 ag-2)
Cc1occc1C(=O)N1CCN(c2ccc(Cl)c(Cl)c2)CC1	none | NR2E3 ag confirm 81 | VP16 counter inactive
O=S(=O)(NCCN1CCOCC1)c1ccc(Oc2ccccc2Cl)cc1	none | NR2E3 ag confirm inactive | VP16 counter inactive
CC(C)n1cc(CN2CCC(C(=O)Nc3cccc(-c4cccc(Cl)c4)c3)CC2)cn1	none
Cc1c(/C(O)=C2/C(=O)C(=O)N(Cc3cccnc3)C2c2ccccn2)cnn1-c1ccccc1 (centres undefined)	NR2E3 ag-1 83 | NR2E3 ag confirm inactive | VP16 counter inactive
NC(=O)c1sc2nc3c(c(-c4ccco4)c2c1N)CCC3	none
O=C(O)CC1(CC(=O)Nc2cc(C(F)(F)F)cc(C(F)(F)F)c2)CCCCC1	none | NR2E3 ag confirm 88 | VP16 counter inactive
Cc1cc(C(=O)COC(=O)c2ccccc2O)c(C)n1Cc1cccs1	NR2E3 ag-1 91 | NR2E3 ag confirm 80 | VP16 counter 71
CC(C(=O)NCC1CCCCC1)N1CCc2ccccc2C1 (centres undefined)	none
CCc1cccc(C)c1NC(=O)CN1C(=O)NC(C)(CCC(C)C)C1=O (centres undefined)	none (no result: NR2E3 ag-2)
c1ccc2c(c1)[nH]c1c(N3CCCC3)ncnc12	none | NR2E3 ag confirm inactive | VP16 counter inactive
CN(C)c1ccc(/C=C(\C#N)C(=O)NCc2ccco2)cc1	none (no result: PG9 binder, Rev-erbA mod, NR2E3 ag-1)
COc1cc(OC)c(NC(=O)NNC(=O)C(=O)NC2CC2)cc1Cl	none (no result: VLA-4 inh, NR2E3 ag-1, NR2E3 ag-2)
CC(C)(C)c1ccc(-n2ncc3c2CCCC3NC(=O)CN2CCCCC2=O)cc1 (centres undefined)	none | NR2E3 ag confirm inactive | VP16 counter inactive
CC(=O)Nc1ccc(NC(=O)CSc2nc3ccccc3nc2N2CCCCC2)cc1	none
Cc1ccc(NC(=O)O/N=C/c2c(C)nn(C(C)(C)C)c2C)cc1Cl	NR2E3 ag-1 100 | NR2E3 ag confirm 83 | VP16 counter 96
Cc1cccc(N2CCN(S(=O)(=O)c3ccc4c(c3)n(C)c(=O)c(=O)n4C)CC2C)c1 (centres undefined)	none
CC(C)(C)c1ccc(-n2ncc3c2CCCC3NC(=O)C2(C(N)=O)CC2)cc1 (centres undefined)	NR2E3 ag-1 100 | NR2E3 ag confirm 92 | VP16 counter 81
Cc1ccc(OCCN2CCN(c3ncnc4sc(C)c(C)c34)CC2)cc1	NR2E3 ag-1 92 | NR2E3 ag confirm 98 | VP16 counter 93
COC(=O)C1=C(CN2CCc3ccccc32)NC(=O)NC1c1cc(C)ccc1C (centres undefined)	none
CC(=O)N1CC(C)Sc2ccc(S(=O)(=O)NCc3ccc(Cl)cc3)cc21 (centres undefined)	none | NR2E3 ag confirm inactive | VP16 counter inactive
CC(=O)N1CC(C)Sc2ccc(S(=O)(=O)NCCc3ccccc3)cc21 (centres undefined)	none
Oc1ccc2[nH]cc(CCc3ccccc3)c2c1-c1ccccc1	none (no result: PG9 binder, VLA-4 inh, NR2E3 ag-1, NR2E3 ag-2)
